In ChEMBL document CHEMBL4842314, “Synthesis and SAR evaluation of coumarin derivatives as potent cannabinoid receptor agonists” (Eur J Med Chem, 2021):

Key:
[1] = target: T1, Cannabinoid receptor 1 (Homo sapiens, UniProt P21554); assay: Displacement of [3H]-CP55940 from human recombinant CB1 receptor expressed in CHO-K1 cell membrane at 1 uM measured after 3 hrs by scintillation spectrometry; format: cell membranes
[2] = target: T2, Cannabinoid receptor 2 (Homo sapiens, UniProt P34972); assay: Displacement of [3H]-CP55940 from human recombinant CB2 receptor expressed in CHO-K1 cell membrane at 1 uM measured after 3 hrs by scintillation spectrometry; format: cell membranes
[3] = target: T1, Cannabinoid receptor 1; assay: Displacement of [3H]-CP55940 from human recombinant CB1 receptor expressed in CHO-K1 cell membrane measured after 3 hrs by scintillation spectrometry; format: cell membranes
[4] = target: T2, Cannabinoid receptor 2; assay: Displacement of [3H]-CP55940 from human recombinant CB2 receptor expressed in CHO-K1 cell membrane measured after 3 hrs by scintillation spectrometry; format: cell membranes
[5] = target: T2, Cannabinoid receptor 2; assay: Agonist activity at human recombinant CB2 receptor expressed in CHO-K1 cell membrane assessed as increase in GTPgammaS binding at 1 uM pretreated for 30 mins followed by [35S]GTPgammaS addition for 90 mins by [35S]GTP-gammaS binding assay relative to CP55940; format: functional, cell membranes; settings: filed as agonist, time 120.0 min
How it was run: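 Membranes (5 μg) from PathHunter CHOK1 cells stably expressing hCB1 or hCB2 pre-incubated 30 min at room temperature with test ligand at 1 μM final, 1 μM GDP and 5 μg saponin in Tris-HCl pH 7.4, MgCl2, NaCl, EDTA, BSA, DTT. [35S]GTPγS (0.3 nM final) was then added for 90 min at 25 °C. Filtration on GF/B. Emax given relative to CP55,940 (100%), two experiments in duplicate.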

[6] = target: T2, Cannabinoid receptor 2; assay: Agonist activity at human recombinant CB2 receptor expressed in CHO-K1 cell membrane assessed as increase in GTPgammaS binding pretreated for 30 mins followed by [35S]GTPgammaS addition for 90 mins by [35S]GTP-gammaS binding assay; format: functional, cell membranes
How it was run: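 Concentration-response [35S]GTPγS binding on 5 μg hCB1 or hCB2 CHOK1 membranes. Ligand, 1 μM GDP and saponin pre-incubated 30 min at room temperature, then 0.3 nM [35S]GTPγS added for 90 min at 25 °C. Filtration read-out. Three experiments in duplicate.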

T2 sequence (P34972 whole entry): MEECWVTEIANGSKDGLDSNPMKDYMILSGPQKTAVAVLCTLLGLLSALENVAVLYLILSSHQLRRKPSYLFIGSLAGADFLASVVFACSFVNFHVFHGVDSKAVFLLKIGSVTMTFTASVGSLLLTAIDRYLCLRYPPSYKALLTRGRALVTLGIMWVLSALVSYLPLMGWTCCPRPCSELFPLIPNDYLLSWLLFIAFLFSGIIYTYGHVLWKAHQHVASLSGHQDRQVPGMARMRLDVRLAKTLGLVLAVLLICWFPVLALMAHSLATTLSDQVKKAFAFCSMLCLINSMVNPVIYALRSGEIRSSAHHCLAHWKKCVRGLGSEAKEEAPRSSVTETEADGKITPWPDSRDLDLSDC
T1 sequence (P21554 whole entry): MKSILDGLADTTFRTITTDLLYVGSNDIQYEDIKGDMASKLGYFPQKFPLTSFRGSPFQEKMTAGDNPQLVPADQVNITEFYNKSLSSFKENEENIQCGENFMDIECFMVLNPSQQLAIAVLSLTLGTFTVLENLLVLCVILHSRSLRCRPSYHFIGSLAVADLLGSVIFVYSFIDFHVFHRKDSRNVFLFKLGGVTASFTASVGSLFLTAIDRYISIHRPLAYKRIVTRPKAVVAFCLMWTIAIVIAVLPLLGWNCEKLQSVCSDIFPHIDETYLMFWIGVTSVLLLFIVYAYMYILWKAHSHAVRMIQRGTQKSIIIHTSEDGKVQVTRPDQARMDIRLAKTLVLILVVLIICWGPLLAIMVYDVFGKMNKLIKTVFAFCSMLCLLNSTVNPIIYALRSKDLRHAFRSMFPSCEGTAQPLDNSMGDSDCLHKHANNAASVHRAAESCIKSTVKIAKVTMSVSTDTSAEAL

Molecule CCCCCCC(C)(C)c1cc(OC)c2cc(Cc3ccccc3)c(=O)oc2c1 has an inhibition ([1]; filed as agonist) of over 50% and an inhibition ([2]; filed as agonist) of over 50%.
CCCCc1cc2c(OC)cc(C3(CCCC)CCCC3)cc2oc1=O gave a Ki ([3]; read-out: pKi (converted)) of over 1000 nM, a Ki ([4]; read-out: pKi (converted)) of over 1000 nM and an inhibition [1] of 15%. For the same molecule, the inhibition [2] was -1%.
CCCCCCC(C)(C)c1cc(O)c2cc(Cc3ccccc3C)c(=O)oc2c1 gave a Ki ([3]; read-out: pKi (converted)) of over 1000 nM, a Ki ([4]; read-out: Ki) of 222 nM and an inhibition ([1]; filed as agonist) of 47%. For the same molecule, the inhibition ([2]; filed as agonist) was over 50%.
CCCCC(C)(C)c1cc(OC)c2cc(Cc3ccccc3)c(=O)oc2c1 gave a Ki ([3]; read-out: Ki) of 486 nM, a Ki ([4]; read-out: pKi (converted)) of over 1000 nM and an inhibition ([1]; filed as agonist) of over 50%. It also gave an inhibition [2] of 39%.
For CCCCC(C)(C)c1cc(O)c2cc(Cc3ccccc3)c(=O)oc2c1, the Ki ([3]; read-out: pKi (converted)) was over 1000 nM, the Ki ([4]; read-out: pKi (converted)) was over 1000 nM and the inhibition [1] was 12%. It also gave an inhibition [2] of 24%.
CCCCCCC(C)(C)c1cc(O)c2cc(Cc3ccccc3C(F)(F)F)c(=O)oc2c1 was tested, and the Ki ([3]; read-out: pKi (converted)) was 1000 nM, the Ki ([4]; read-out: pKi (converted)) was over 1000 nM and the inhibition ([1]; filed as agonist) was 49%. For the same molecule, the inhibition ([2]; filed as agonist) was 42%.
CCCCC1(c2cc(OC)c3cc(-c4ccccc4C)c(=O)oc3c2)CCCC1 showed a Ki ([3]; read-out: pKi (converted)) of over 1000 nM and a Ki ([4]; read-out: pKi (converted)) of over 1000 nM.
Work on CCCCC1(c2cc(O)c3cc(CC)c(=O)oc3c2)CCCC1 yielded a Ki ([3]; read-out: pKi (converted)) of over 1000 nM, a Ki ([4]; read-out: Ki) of 60.6 nM and an inhibition [1] of 34%. It also gave an inhibition ([2]; filed as agonist) of over 50% and an Emax [5] of 87%.
CCCCCCC(C)(C)c1cc(O)c2cc(Cc3ccccc3O)c(=O)oc2c1 gave an inhibition ([1]; filed as agonist) of over 50% and an inhibition ([2]; filed as agonist) of over 50%.
Work on CCCCC1(c2cc(OC)c3cc(CCC)c(=O)oc3c2)CCCC1 yielded a Ki ([3]; read-out: pKi (converted)) of over 1000 nM, a Ki ([4]; read-out: pKi (converted)) of over 1000 nM and an inhibition [1] of 32%. The inhibition [2] was 38%.
For CCCCC1(c2cc(OC)c3cc(C)c(=O)oc3c2)CCCC1, the Ki ([3]; read-out: pKi (converted)) was over 1000 nM, the Ki ([4]; read-out: pKi (converted)) was over 1000 nM and the inhibition [1] was 16%. The inhibition [2] was 1%.
Work on CCCCC1(c2cc(O)c3cc(Cc4ccccn4)c(=O)oc3c2)CCCC1 yielded a Ki ([3]; read-out: pKi (converted)) of over 1000 nM, a Ki ([4]; read-out: pKi (converted)) of over 1000 nM and an inhibition [1] of 34%. It also gave an inhibition ([2]; filed as agonist) of 44%.
In the case of CCCCC1(c2cc(O)c3cc(C)c(=O)oc3c2)CCCCC1, the Ki ([3]; read-out: pKi (converted)) is reported as over 1000 nM, the Ki ([4]; read-out: Ki) is reported as 106 nM and the inhibition [1] is reported as 19%. It also gave an inhibition ([2]; filed as agonist) of over 50% and an Emax [5] of 66%.
For CCCCC1(c2cc(O)c3cc(Cc4ccccn4)c(=O)oc3c2)CCCCC1, the Ki ([3]; read-out: pKi (converted)) was over 1000 nM, the Ki ([4]; read-out: Ki) was 71.9 nM and the inhibition [1] was -7%. For the same molecule, the inhibition ([2]; filed as agonist) was over 50%, the Emax [5] was 68% and the EC50 [6] was 42 nM.
In the case of CCCCC1(c2cc(O)c3cc(-c4ccc(C(F)(F)F)cc4)c(=O)oc3c2)CCCC1, the Ki ([3]; read-out: pKi (converted)) is reported as over 1000 nM, the Ki ([4]; read-out: pKi (converted)) is reported as over 1000 nM and the inhibition [2] is reported as -10%.
CCCCCc1cc(O)c2cc(Cc3cccnc3)c(=O)oc2c1 gave a Ki ([3]; read-out: pKi (converted)) of over 1000 nM and a Ki ([4]; read-out: pKi (converted)) of over 1000 nM.
Work on CCCCC(C)(C)c1cc(O)c2cc(Cc3ccccc3C)c(=O)oc2c1 yielded a Ki ([3]; read-out: pKi (converted)) of over 1000 nM, a Ki ([4]; read-out: pKi (converted)) of over 1000 nM and an inhibition [1] of 30%. The inhibition ([2]; filed as agonist) was 41%.
CCCCC1(c2cc(O)c3cc(C)c(=O)oc3c2)CCCC1 was tested, and the Ki ([3]; read-out: pKi (converted)) was over 1000 nM, the Ki ([4]; read-out: pKi (converted)) was 1000 nM and the inhibition [1] was -10%. For the same molecule, the inhibition ([2]; filed as agonist) was 49%.
With CCCCC(C)(C)c1cc(OC)c2cc(Cc3ccccc3OC)c(=O)oc2c1 the Ki ([3]; read-out: Ki) was 196 nM, the Ki ([4]; read-out: Ki) was 231 nM and the inhibition ([1]; filed as agonist) was over 50%. For the same molecule, the inhibition ([2]; filed as agonist) was over 50%.
For CCCCc1cc2c(OC)cc(C3(CCCC)CCCCC3)cc2oc1=O, the Ki ([3]; read-out: pKi (converted)) was over 1000 nM, the Ki ([4]; read-out: pKi (converted)) was over 1000 nM and the inhibition [2] was 2%.
With CCCCCc1cc(OC)c2cc(Cc3ccncc3)c(=O)oc2c1 the Ki ([3]; read-out: pKi (converted)) was over 1000 nM, the Ki ([4]; read-out: pKi (converted)) was over 1000 nM and the inhibition [1] was 0%. It also gave an inhibition [2] of 11%.
CCCCC1(c2cc(OC)c3cc(CC)c(=O)oc3c2)CCCC1 gave a Ki ([3]; read-out: pKi (converted)) of over 1000 nM, a Ki ([4]; read-out: pKi (converted)) of over 1000 nM and an inhibition [1] of 33%. The inhibition [2] was 0%.
CCCCCCC(C)(C)c1cc(O)c2cc(Cc3ccccc3)c(=O)oc2c1 was tested, and the inhibition ([1]; filed as agonist) was over 50% and the inhibition ([2]; filed as agonist) was over 50%.
With CCCCC1(c2cc(O)c3cc(Cc4cccnc4)c(=O)oc3c2)CCCC1 the Ki ([3]; read-out: pKi (converted)) was over 1000 nM, the Ki ([4]; read-out: Ki) was 310 nM and the inhibition [1] was 19%. It also gave an inhibition ([2]; filed as agonist) of over 50% and an Emax [5] of 82%.
In the case of CCCCC1(c2cc(OC)c3cc(Cc4ccncc4)c(=O)oc3c2)CCCC1, the Ki ([3]; read-out: pKi (converted)) is reported as over 1000 nM, the Ki ([4]; read-out: pKi (converted)) is reported as over 1000 nM and the inhibition [1] is reported as 28%. It also gave an inhibition [2] of 9%.
CCCCC1(c2cc(OC)c3cc(Cc4ccccn4)c(=O)oc3c2)CCCCC1 gave a Ki ([3]; read-out: pKi (converted)) of over 1000 nM, a Ki ([4]; read-out: pKi (converted)) of over 1000 nM and an inhibition ([1]; filed as agonist) of 47%. The inhibition [2] was 12%.
